The source of these data is ChEMBL document CHEMBL1151231, “Antitumor agents. 233. Lantalucratins A-F, new cytotoxic naphthoquinones from Lantana involucrata” (J Nat Prod, 2004).

Experiment [1] relates to CAKI-1. Nature of the experiment: Cytotoxicity against human Caki1 cells after 3 days by SRB assay. The class given is functional, cell-based. The note with it: CAKI-1, 72 h. A digest of the protocol: (§1)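 Freshly trypsinized cells were seeded at 1500-7500 cells per well with test compound added from DMSO-diluted stock and cultured for 3 days. Attached cells were fixed with cold 50% trichloroacetic acid, stained with 0.4% sulforhodamine B, and the bound dye was solubilized and read at 562 nm. IC50 is the concentration giving a 50% drop in absorbance, or growth, relative to untreated cells.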
On the technique in general: The SRB assay estimates cell density from bound dye.

In experiment [2] the test system is 1A9. Nature of the experiment: Cytotoxicity against human 1A9 cells after 3 days by SRB assay. The class given is functional, cell-based. The settings on record: 1A9, 72 h. A digest of the protocol:
as §1

Experiment [3] has as its system KB. Nature of the experiment: Cytotoxicity against human KB cells after 3 days by SRB assay. Type of experiment: functional, cell-based. The settings on record: 72 h. A digest of the protocol: as §1
Experiment [4] concerns MCF7. Nature of the experiment: Cytotoxicity against human MCF7 cells after 3 days by SRB assay. Type of experiment: functional, cell-based. The settings on record: MCF7, 72 h. The procedure, abridged: as §1
For experiment [5], the system named is A549. Nature of the experiment: Cytotoxicity against human A549 cells after 3 days by SRB assay. Type of experiment: functional, cell-based. The settings on record: A549, 72 h. A digest of the protocol: as §1
For experiment [6], the system named is HOS. Nature of the experiment: Cytotoxicity against human HOS cells after 3 days by SRB assay. The class given is functional, cell-based. The settings on record: 72 h. The procedure, abridged: as §1
Experiment [7] is described as follows: Cytotoxicity against vincristine-resistant human KBVIN cells after 3 days by SRB assay. The class given is functional, cell-based. The note with it: 72 h. The procedure, abridged: as §1
Experiment [8] has as its system KB. Nature of the experiment: Cytotoxicity against camptothecin-resistant human KB cells after 3 days by SRB assay. The class given is functional, cell-based. The settings on record: 72 h. A digest of the protocol:
as §1

Experiment [9] can be described thus: Cytotoxicity against human U87MG cells after 3 days by SRB assay. The settings on record: U-87 MG, 72 h. The class given is functional, cell-based, U-87MG ATCC. A digest of the protocol:
as §1

The subject of experiment [10] is 1A9. Nature of the experiment: Cytotoxicity against paclitaxel-resistant human 1A9 cells after 3 days by SRB assay. The class given is functional, cell-based. The note with it: 1A9, 72 h. The procedure, abridged:
as §1

Experiment [11] deals with KB. Nature of the experiment: Cytotoxicity against etoposide-resistant human KB cells after 3 days by SRB assay. The class given is functional, cell-based. The settings on record: 72 h. A digest of the protocol: as §1
The subject of experiment [12] is CAKI-1. Nature of the experiment: Cytotoxicity against human Caki1 cells at 10 uM after 3 days by SRB assay. Type of experiment: functional. The settings on record: for inhibition at 10 µM: CAKI-1, 72 h.
Experiment [13] concerns KB. Nature of the experiment: Cytotoxicity against human KB cells at 10 uM after 3 days by SRB assay. Type of experiment: functional.
Experiment [14] concerns KB. Nature of the experiment: Cytotoxicity against etoposide-resistant human KB cells at 10 uM after 3 days by SRB assay. Type of experiment: functional.
For experiment [15], the system named is KB. Nature of the experiment: Cytotoxicity against vincristine-resistant human KBVIN cells at 10 uM after 3 days by SRB assay. Type of experiment: functional.
Experiment [16] relates to 1A9. Nature of the experiment: Cytotoxicity against paclitaxel-resistant human 1A9 cells at 10 uM after 3 days by SRB assay. Type of experiment: functional. The note with it: for inhibition at 10 µM: 1A9, 72 h.
For experiment [17], the system named is A549. Nature of the experiment: Cytotoxicity against human A549 cells at 10 uM after 3 days by SRB assay. Type of experiment: functional.
A short description of experiment [18]: (§2) Cytotoxicity against human U87MG cells at 10 uM after 3 days by SRB assay. Type of experiment: functional, U-87MG ATCC. The settings on record: U-87 MG, 72 h.
Experiment [19] has as its system KB. Nature of the experiment: Cytotoxicity against camptothecin-resistant human KB cells at 10 uM after 3 days by SRB assay. The class given is functional, cell-based.
Experiment [20] has as its system MCF7. Nature of the experiment: Cytotoxicity against human MCF7 cells at 10 uM after 3 days by SRB assay. Type of experiment: functional. The note with it: MCF7, 72 h.
The test system of experiment [21] is 1A9. Nature of the experiment: Cytotoxicity against human 1A9 cells at 10 uM after 3 days by SRB assay. Type of experiment: functional, cell-based.
The subject of experiment [22] is HOS. Nature of the experiment: Cytotoxicity against human HOS cells at 10 uM after 3 days by SRB assay. The class given is functional, cell-based.
Another experiment has as its system U-87MG ATCC. The experiment is described as §2. Type of experiment: functional.

pIC50: −log10 of the molar value. Activity calls are given as the source filed them. The calls are words filed in the database; no cut-off is given here.

As a reminder, the pIC50 is −log10 of the IC50, conventionally taken in molar units. A high value points to a small IC50. `C=C(C)C1CC2=C(O1)c1ccccc1C(=O)C2=O` (configuration not stated): the pIC50 was 5.02 with CAKI-1 [1]; 5.68 in the experiment with 1A9 [2]; 5.52 in the experiment on KB [3]; 5.92 with MCF7 [4]; 5.57 with A549 [5]; 5.40 with HOS [6]. Also, the pIC50 in experiment [7] was 5.41; in the experiment with KB [8], 5.66; in experiment [9], 5.47; in the experiment on 1A9 [10], 5.64; with KB [11] it was 5.52.

What is called inhibition is how much of the control response was suppressed. High values mean a strong effect, low ones a weak effect. In the case of `C=C(C)C1CC2=C(O1)C(=O)c1ccccc1C2=O` (stereo not drawn) [DEHYDROISO-ALPHA-LAPACHONE], the pIC50 was below 5.00 in the experiment on CAKI-1 [1]; 5.59 with 1A9 [2]; 5.39 in the experiment with KB [3]; 5.92 with MCF7 [4]; 5.19 in the experiment with A549 [5]; 5.44 with HOS [6]. In addition, the pIC50 is 5.24 in [7]; 5.49 with KB [8]; 5.59 in experiment [9]; 5.55 in the experiment with 1A9 [10]; 5.46 in the experiment with KB [11]. The compound further came in with an inhibition at 10 µM in the experiment on CAKI-1 [12] of 26%.

Regarding `C=C(C)C1CC2=C(O1)c1cccc(OC)c1C(=O)C2=O` (configuration not stated) [LANTALUCRATIN A], the inhibition at 10 µM came out at 46% with KB [13] (72 h), 43% with KB [14] (72 h), 17% in the experiment with KB [15] (72 h) and 45% with 1A9 [16]. The pIC50 with 1A9 [2] is 5.41; in the experiment with KB [3], below 5.30; with MCF7 [4] it was 5.80; in the experiment with A549 [5] it was 5.48; in the experiment on HOS [6], 5.32; in [7], below 5.30. The pIC50 was 5.68 in the experiment on KB [8], 5.33 in experiment [9], below 5.30 in the experiment with 1A9 [10] and below 5.30 in the experiment with KB [11]. For the same compound, in the experiment with CAKI-1 [12], the outcome was inactive.

As to `C=C(C)C1CC2=C(O1)c1cccc(O)c1C(=O)C2=O` (configuration not stated) [LANTALUCRATIN B], the pIC50 in the experiment with CAKI-1 [1] was below 5.30; with 1A9 [2], 5.82; in the experiment with KB [3], 5.64; in the experiment with MCF7 [4], 6.00; in the experiment with A549 [5] it was 5.74; in the experiment with HOS [6], 5.60. The pIC50 in experiment [7] was 5.62; in the experiment with KB [8], 6.00; in [9] it was 5.72; in the experiment on 1A9 [10], 5.68; in the experiment with KB [11] it was 5.68. In addition, the inhibition at 10 µM in the experiment on CAKI-1 [12] was found to be 16%.

`C=C(C)C1CC2=C(O1)c1ccc(O)cc1C(=O)C2=O` (configuration not stated) [LANTALUCRATIN C]: the pIC50 in the experiment on 1A9 [2] is 5.03; in the experiment on KB [3], 5.16; with MCF7 [4] it was 5.31; in the experiment with A549 [5], 5.22; with HOS [6] it was 5.33; in experiment [7], 5.20. In addition, the pIC50 with KB [8] is 5.28; in experiment [9], 5.14; in the experiment on 1A9 [10], 5.19; in the experiment with KB [11] it was 5.24.

Consider `C=C(C)C(O)CC1=C(OC)C(=O)c2c(OC)cccc2C1=O` (configuration not stated) [LANTALUCRATIN D], for which the inhibition at 10 µM with A549 [17] (A549, 72 h) worked out at 7%; in experiment [18] it was 8%; in the experiment with MCF7 [20], 20%; in the experiment with 1A9 [16] it was 14%. For the same compound, the outcome in the experiment on KB [13], with KB [14], in the experiment with KB [19], in the experiment on CAKI-1 [12], with 1A9 [21] and with KB [15] was inactive. Further, the outcome with HOS [22] was inactive. Further, the pIC50 (in the experiment with MCF7 [4]; with A549 [5]; in experiment [9]; with 1A9 [10]) was below 5.00 each time.

As to `C=C(C)C(O)CC1=C(OC)C(=O)c2c(OC)ccc(O)c2C1=O` (configuration not stated) [LANTALUCRATIN E], the pIC50 in the experiment on CAKI-1 [1] is below 5.00; in the experiment on 1A9 [2], 5.89; with MCF7 [4], 5.26; with A549 [5], 5.06; with HOS [6], 5.06; in [9], 5.15. In the experiment on 1A9 [10], this compound showed a pIC50 of 5.60. In addition, the outcome in the experiment with KB [13], in the experiment with KB [14], with KB [19] and with KB [15] was inactive. In the experiment on CAKI-1 [12], the inhibition at 10 µM is 8%.

In the case of `C=C(C)C(O)CC1=C(OC)C(=O)c2cc(OC)c(O)c(O)c2C1=O` (configuration not stated) [LANTALUCRATIN F], the result with A549 [17], in the experiment on KB [13], in the experiment with KB [14], with U-87MG ATCC, in the experiment with KB [19] and in the experiment on 1A9 [21] was inactive. The result in the experiment with KB [15], in the experiment on 1A9 [16] and with HOS [22] was inactive. In addition, the pIC50 with CAKI-1 [1] and in the experiment with MCF7 [4] was below 5.00 throughout. In addition, the results for the inhibition at 10 µM with MCF7 [20] and in the experiment with CAKI-1 [12] were 9% and 13%, respectively.

`CC1(C)CCC2=C(O1)c1ccccc1C(=O)C2=O` [LAPACHONE]: the negative logarithm of the IC50 (pIC50) with CAKI-1 [1] is below 5.30; in the experiment with 1A9 [2], 6.10; with KB [3], 5.92; in the experiment with MCF7 [4] it was 6.10; with A549 [5], 5.82; in the experiment on HOS [6], 5.85. The pIC50 in experiment [7] is 5.66; in the experiment with KB [8] it was 6.00; in experiment [9] it was 5.70; in the experiment on 1A9 [10] it was 6.10; in the experiment with KB [11], 5.74. At 10 µM the inhibition in the experiment with CAKI-1 [12] was 42%.
